Laboratory results taken from ChEMBL document CHEMBL4422685, “Design, synthesis and evaluation of a series of 5-methoxy-2,3-naphthalimide derivatives as AcrB inhibitors for the reversal of bacterial resistance” (Bioorg Med Chem Lett, 2019).
Converted amounts (≈) assume the structure as drawn. The source made the active and inactive calls. The rule behind the calls is not given here.

Columns and labels:
[1] = Solubility of the compound in DMSO; type: physicochemical
[2] = test system: Escherichia coli; experiment: Antimicrobial activity against AcrB deficient Escherichia coli; type: functional
[3] = target: T1, Multidrug efflux pump subunit AcrB (Escherichia coli (strain K12)) (UniProt P31224); experiment: Inhibition of AcrB in wild-type drug-resistant Escherichia coli […] assessed as potentiation of chloramphenicol-induced antimicrobial activity by measuring chloramphenicol MIC at 64 ug/ml by checkerboard titration method (Rvb =16 ug/ml)
T1 sequence (whole entry): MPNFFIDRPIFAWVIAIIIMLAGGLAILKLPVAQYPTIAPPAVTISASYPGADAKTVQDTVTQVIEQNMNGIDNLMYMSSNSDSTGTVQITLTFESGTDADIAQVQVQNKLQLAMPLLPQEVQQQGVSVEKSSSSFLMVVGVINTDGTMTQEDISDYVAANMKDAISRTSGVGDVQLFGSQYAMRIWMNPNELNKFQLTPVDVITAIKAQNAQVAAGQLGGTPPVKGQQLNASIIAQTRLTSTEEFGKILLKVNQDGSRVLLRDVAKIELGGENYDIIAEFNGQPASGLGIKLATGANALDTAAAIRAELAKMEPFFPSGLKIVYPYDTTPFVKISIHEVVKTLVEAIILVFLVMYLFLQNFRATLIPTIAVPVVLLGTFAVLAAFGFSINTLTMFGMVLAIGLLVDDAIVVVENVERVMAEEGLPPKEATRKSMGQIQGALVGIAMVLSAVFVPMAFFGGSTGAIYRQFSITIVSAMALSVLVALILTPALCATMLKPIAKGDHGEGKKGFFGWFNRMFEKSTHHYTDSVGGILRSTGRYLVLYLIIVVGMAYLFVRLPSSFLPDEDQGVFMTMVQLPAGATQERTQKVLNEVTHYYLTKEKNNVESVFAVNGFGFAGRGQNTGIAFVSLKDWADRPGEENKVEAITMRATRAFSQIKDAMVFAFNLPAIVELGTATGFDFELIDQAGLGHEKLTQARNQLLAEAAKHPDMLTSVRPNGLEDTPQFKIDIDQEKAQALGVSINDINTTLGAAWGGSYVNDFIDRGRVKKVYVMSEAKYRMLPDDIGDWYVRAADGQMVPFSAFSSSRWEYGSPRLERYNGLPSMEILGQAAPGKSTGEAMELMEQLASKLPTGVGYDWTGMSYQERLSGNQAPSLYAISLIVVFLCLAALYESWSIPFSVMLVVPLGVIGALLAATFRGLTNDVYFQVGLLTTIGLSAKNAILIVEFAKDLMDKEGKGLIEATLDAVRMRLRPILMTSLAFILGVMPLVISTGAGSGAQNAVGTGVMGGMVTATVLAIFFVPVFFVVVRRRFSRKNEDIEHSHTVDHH

[4] = target: T1, Multidrug efflux pump subunit AcrB (Escherichia coli (strain K12)); experiment: Inhibition of AcrB in wild-type drug-resistant Escherichia coli […] assessed as potentiation of tetraphenyl phosphonium chloride-induced antimicrobial activity by measuring tetraphenyl phosphonium chloride MIC at 8 ug/ml by checkerboard titration method (reference value: 1024 ug/ml)
[5] = target: T1, Multidrug efflux pump subunit AcrB (Escherichia coli (strain K12)); experiment: Inhibition of AcrB in wild-type drug-resistant Escherichia coli […] assessed as potentiation of erythromycin-induced antimicrobial activity by measuring erythromycin MIC at 32 ug/ml by checkerboard titration method (reference value: 64 ug/ml)
[6] = target: T1, Multidrug efflux pump subunit AcrB (Escherichia coli (strain K12)); experiment: Inhibition of AcrB in wild-type drug-resistant Escherichia coli […] assessed as potentiation of levofloxacin-induced antimicrobial activity by measuring levofloxacin MIC at 32 ug/ml by checkerboard titration method (reference value: 0.063 ug/ml)
[7] = target: T1, Multidrug efflux pump subunit AcrB (Escherichia coli (strain K12)); experiment: Inhibition of AcrB in wild-type drug-resistant Escherichia coli […] assessed as potentiation of erythromycin-induced antimicrobial activity by measuring erythromycin MIC at 64 ug/ml by checkerboard titration method (reference value: 64 ug/ml)
[8] = target: T1, Multidrug efflux pump subunit AcrB (Escherichia coli (strain K12)); experiment: Inhibition of AcrB in wild-type drug-resistant Escherichia coli […] assessed as potentiation of chloramphenicol-induced antimicrobial activity by measuring chloramphenicol MIC at 128 ug/ml by checkerboard titration method (Rvb =16 ug/ml)
[9] = target: T1, Multidrug efflux pump subunit AcrB (Escherichia coli (strain K12)); experiment: Inhibition of AcrB in wild-type drug-resistant Escherichia coli […] assessed as potentiation of tetraphenyl phosphonium chloride-induced antimicrobial activity by measuring tetraphenyl phosphonium chloride MIC at 16 ug/ml by checkerboard titration method (reference value: 1024 ug/ml)
[10] = target: T1, Multidrug efflux pump subunit AcrB (Escherichia coli (strain K12)); experiment: Inhibition of AcrB in wild-type drug-resistant Escherichia coli […] assessed as potentiation of levofloxacin-induced antimicrobial activity by measuring levofloxacin MIC at 16 ug/ml by checkerboard titration method (reference value: 0.063 ug/ml)
[11] = target: T1, Multidrug efflux pump subunit AcrB (Escherichia coli (strain K12)); experiment: Inhibition of AcrB in wild-type drug-resistant Escherichia coli […] assessed as potentiation of erythromycin-induced antimicrobial activity by measuring erythromycin MIC at 8 ug/ml by checkerboard titration method (reference value: 64 ug/ml)
[12] = target: T1, Multidrug efflux pump subunit AcrB (Escherichia coli (strain K12)); experiment: Inhibition of AcrB in wild-type drug-resistant Escherichia coli […] assessed as potentiation of tetraphenyl phosphonium chloride-induced antimicrobial activity by measuring tetraphenyl phosphonium chloride MIC at 32 ug/ml by checkerboard titration method (reference value: 1024 ug/ml)
[13] = test system: Escherichia coli; experiment: Induction of Escherichia coli outer membrane permeabilization assessed as increase in nitrocefin hydrolysis at 128 ug/ml by spectroscopic method; type: organism-based
[14] = target: T1, Multidrug efflux pump subunit AcrB (Escherichia coli (strain K12)); experiment: Inhibition of AcrB in wild-type drug-resistant Escherichia coli […] assessed as potentiation of levofloxacin-induced antimicrobial activity by measuring levofloxacin MIC at 128 ug/ml by checkerboard titration method (reference value: 0.063 ug/ml)
[15] = target: T1, Multidrug efflux pump subunit AcrB (Escherichia coli (strain K12)); experiment: Inhibition of AcrB in wild-type drug-resistant Escherichia coli […] assessed as potentiation of erythromycin-induced antimicrobial activity by measuring erythromycin MIC at 16 ug/ml by checkerboard titration method (reference value: 64 ug/ml)
[16] = target: T1, Multidrug efflux pump subunit AcrB (Escherichia coli (strain K12)); experiment: Inhibition of AcrB in wild-type drug-resistant Escherichia coli […] assessed as potentiation of levofloxacin-induced antimicrobial activity by measuring levofloxacin MIC at 8 ug/ml by checkerboard titration method (reference value: 0.063 ug/ml)
[17] = target: T1, Multidrug efflux pump subunit AcrB (Escherichia coli (strain K12)); experiment: Inhibition of AcrB in wild-type drug-resistant Escherichia coli […] assessed as potentiation of erythromycin-induced antimicrobial activity by measuring erythromycin MIC at 128 ug/ml by checkerboard titration method (reference value: 64 ug/ml)
[18] = target: T1, Multidrug efflux pump subunit AcrB (Escherichia coli (strain K12)); experiment: Inhibition of AcrB in wild-type drug-resistant Escherichia coli […] assessed as potentiation of chloramphenicol-induced antimicrobial activity by measuring chloramphenicol MIC at 8 ug/ml by checkerboard titration method (Rvb =16 ug/ml)
[19] = target: T1, Multidrug efflux pump subunit AcrB (Escherichia coli (strain K12)); experiment: Inhibition of AcrB in wild-type drug-resistant Escherichia coli […] assessed as reduction in glucose-induced nile red efflux at 200 uM by fluorescence assay
How it was run: (§1)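 E. coli cells (wild-type resistant with active pump, acrB-deleted, or wild-type plus compound) preloaded with Nile Red before fluorescence recording. Efflux triggered at 100 s by adding 0.2% glucose. Fluorescence traces followed; experiments with different cell batches on three different days.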

[20] = target: T1, Multidrug efflux pump subunit AcrB (Escherichia coli (strain K12)); experiment: Inhibition of AcrB in wild-type drug-resistant Escherichia coli […] assessed as potentiation of levofloxacin-induced antimicrobial activity by measuring levofloxacin MIC at 64 ug/ml by checkerboard titration method (reference value: 0.063 ug/ml)
[21] = test system: Escherichia coli; experiment: Toxicity against AcrB deficient Escherichia coli AcrB lacking at 128 ug/ml; type: organism-based; details: in vivo
How it was run: (§2)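 MIC determination against wild-type resistant E. coli BW25113 and an isogenic acrB-deleted strain; highest concentration tested 128 mg/L.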

[22] = test system: Escherichia coli; experiment: Toxicity against wild-type drug-resistant Escherichia coli […] at 128 ug/ml; type: organism-based; details: in vivo; how it was run: as §2
[23] = target: T1, Multidrug efflux pump subunit AcrB (Escherichia coli (strain K12)); experiment: Inhibition of AcrB in wild-type drug-resistant Escherichia coli […] assessed as potentiation of chloramphenicol-induced antimicrobial activity by measuring chloramphenicol MIC at 32 ug/ml by checkerboard titration method (Rvb =16 ug/ml)
[24] = target: T1, Multidrug efflux pump subunit AcrB (Escherichia coli (strain K12)); experiment: Inhibition of AcrB in wild-type drug-resistant Escherichia coli […] assessed as potentiation of tetraphenyl phosphonium chloride-induced antimicrobial activity by measuring tetraphenyl phosphonium chloride MIC at 64 ug/ml by checkerboard titration method (reference value: 1024 ug/ml)
[25] = target: T1, Multidrug efflux pump subunit AcrB (Escherichia coli (strain K12)); experiment: Inhibition of AcrB in wild-type drug-resistant Escherichia coli BW2113 assessed as potentiation of chloramphenicol-induced antimicrobial activity by measuring chloramphenicol MIC at 16 ug/ml by checkerboard titration method (Rvb =16 ug/ml)
[26] = target: T1, Multidrug efflux pump subunit AcrB (Escherichia coli (strain K12)); experiment: Inhibition of AcrB in wild-type drug-resistant Escherichia coli […] assessed as potentiation of tetraphenyl phosphonium chloride-induced antimicrobial activity by measuring tetraphenyl phosphonium chloride MIC at 128 ug/ml by checkerboard titration method (reference value: 1024 ug/ml)
[27] = target: T1, Multidrug efflux pump subunit AcrB (Escherichia coli (strain K12)); experiment: Inhibition of AcrB in wild-type drug-resistant Escherichia coli […] assessed as reduction in glucose-induced nile red efflux at 500 uM by fluorescence assay; how it was run: as §1

CCc1ccc(N2C(=O)c3cc4cccc(OC)c4cc3C2=O)cc1
solubility [1]: Insoluble

COc1cccc2cc3c(cc12)C(=O)N(c1ccc(C(C)C)cc1)C3=O
solubility [1]: Insoluble

CCCCc1ccc(N2C(=O)c3cc4cccc(OC)c4cc3C2=O)cc1
solubility [1]: Insoluble

COc1ccccc1N1C(=O)c2cc3cccc(OC)c3cc2C1=O
solubility [1]: Insoluble

COc1cccc2cc3c(cc12)C(=O)N(Cc1ccc(F)cc1)C3=O
solubility [1]: Insoluble

COc1cccc2cc3c(cc12)C(=O)N(Cc1ccc(C)cc1)C3=O
solubility [1]: Insoluble

C[C@H]1COc2c(N3CCN(C)CC3)c(F)cc3c(=O)c(C(=O)O)cn1c23.C[C@H]1COc2c(N3CCN(C)CC3)c(F)cc3c(=O)c(C(=O)O)cn1c23.O [LEVOFLOXACIN]
MIC [2]: 0.0039 µg/mL

COc1cccc2cc3c(cc12)C(=O)N(Cc1ccc(Cl)cc1)C3=O
solubility [1]: Insoluble

COc1cccc2cc3c(cc12)C(=O)N(CCc1ccccc1Cl)C3=O
solubility [1]: Insoluble

COc1cccc2cc3c(cc12)C(=O)N(CCc1ccc(F)cc1)C3=O
solubility [1]: Insoluble

COc1cccc2cc3c(cc12)C(=O)N(c1ccccc1C(F)(F)F)C3=O
solubility [1]: Insoluble

[Cl-].c1ccc([P+](c2ccccc2)(c2ccccc2)c2ccccc2)cc1 [TETRAPHENYLPHOSPHONIUM CHLORIDE]
MIC [2]: 32 µg/mL

COc1cccc(N2C(=O)c3cc4cccc(OC)c4cc3C2=O)c1
solubility [1]: Insoluble

COc1cccc2cc3c(cc12)C(=O)N(C(C)(C)C)C3=O
MIC [3]: 16 µg/mL
MIC [4]: 1020 µg/mL
MIC [5]: 64 µg/mL
MIC [6]: 0.063 µg/mL
MIC [7]: 32 µg/mL
MIC [8]: 16 µg/mL
MIC [9]: 1020 µg/mL
MIC [10]: 0.063 µg/mL
MIC [11]: 64 µg/mL
MIC [12]: 1020 µg/mL
Activity [13]: Non-Toxic
MIC [14]: 0.063 µg/mL
MIC [15]: 64 µg/mL
MIC [16]: 0.063 µg/mL
MIC [17]: 32 µg/mL
MIC [18]: 16 µg/mL
inhibition [19]: Active
MIC [20]: 0.063 µg/mL
Activity [21]: Non-Toxic
Activity [22]: Non-Toxic
MIC [23]: 16 µg/mL
MIC [24]: 1020 µg/mL
MIC [25]: 16 µg/mL
MIC [26]: 512 µg/mL
inhibition [27]: 100%

COc1cccc2cc3c(cc12)C(=O)N(Cc1ccccc1Cl)C3=O
MIC [3]: 16 µg/mL
MIC [4]: 1020 µg/mL
MIC [5]: 64 µg/mL
MIC [6]: 0.063 µg/mL
MIC [7]: 64 µg/mL
MIC [8]: 16 µg/mL
MIC [9]: 1020 µg/mL
MIC [10]: 0.063 µg/mL
MIC [11]: 64 µg/mL
MIC [12]: 1020 µg/mL
MIC [14]: 0.063 µg/mL
MIC [15]: 64 µg/mL
MIC [16]: 0.063 µg/mL
MIC [17]: 32 µg/mL
MIC [18]: 16 µg/mL
MIC [20]: 0.063 µg/mL
Activity [21]: Non-Toxic
Activity [22]: Non-Toxic
MIC [23]: 16 µg/mL
MIC [24]: 1020 µg/mL
MIC [25]: 16 µg/mL
MIC [26]: 512 µg/mL

COc1cccc2cc3c(cc12)C(=O)N(c1cccc(C)c1)C3=O
solubility [1]: Insoluble

CC[C@H]1OC(=O)[C@H](C)[C@@H](O[C@H]2C[C@@](C)(OC)[C@@H](O)[C@H](C)O2)[C@H](C)[C@@H](O[C@@H]2O[C@H](C)C[C@H](N(C)C)[C@H]2O)[C@](C)(O)C[C@@H](C)C(=O)[C@H](C)[C@@H](O)[C@]1(C)O [ERYTHROMYCIN]
MIC [2]: 64 µg/mL (≈ 87.2 µM)
